# PMI activator = activators of human PMI, primary screen, biochemical, fluorescence intensity, near-Km mannose 6-phosphate; purified human PMI, coupled resazurin fluorescence, 20 min; active compounds read high; 1 = vehicle control, 0 substrate-free wells; activation factor at 20 µM; hit rate 0.005% among 190,000;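 active means activation factor of 2 or more at 20 µM, relative to plate controls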
# PMI act hi M6P = human PMI activators, high substrate, primary screen, biochemical, fluorescence intensity, near-saturating mannose 6-phosphate. Mannose-6-phosphate isomerase (Homo sapiens), P34949. coupled PMI enzyme assay, resazurin fluorescence, 20 min; active compounds read high; 1 = untreated enzyme, 0 = substrate-free blank. activation factor at 20 µM. hit rate 0.34% among 190,000;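 active means activation factor of 2 or more at 20 µM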
#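 Technique: Diaphorase-driven resazurin-to-resorufin fluorescence, excitation 544, emission 590 nm | Assay system: Human PMI in coupled enzyme assay | Times: Enzyme reaction with compound 20 min at room temperature | Medium: HEPES-buffered pH 7.4 with magnesium and detergent | Reagent: Mannose-6-phosphate 1.0 mM (near-saturating) plus 0.22 mM NADP+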
# ABCG2 block = ABCG2 efflux pump inhibitors, primary screen, multiplex with ABCB1, IgMXP3 cells, flow cytometry; hit rate 0.1% among 190,000; AID 1325, 2008; JC-1 efflux; inhibition, % at 6.6 µM;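 active means inhibition above 80%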
# Target sequence (Q9UNQ0 whole entry, looked up): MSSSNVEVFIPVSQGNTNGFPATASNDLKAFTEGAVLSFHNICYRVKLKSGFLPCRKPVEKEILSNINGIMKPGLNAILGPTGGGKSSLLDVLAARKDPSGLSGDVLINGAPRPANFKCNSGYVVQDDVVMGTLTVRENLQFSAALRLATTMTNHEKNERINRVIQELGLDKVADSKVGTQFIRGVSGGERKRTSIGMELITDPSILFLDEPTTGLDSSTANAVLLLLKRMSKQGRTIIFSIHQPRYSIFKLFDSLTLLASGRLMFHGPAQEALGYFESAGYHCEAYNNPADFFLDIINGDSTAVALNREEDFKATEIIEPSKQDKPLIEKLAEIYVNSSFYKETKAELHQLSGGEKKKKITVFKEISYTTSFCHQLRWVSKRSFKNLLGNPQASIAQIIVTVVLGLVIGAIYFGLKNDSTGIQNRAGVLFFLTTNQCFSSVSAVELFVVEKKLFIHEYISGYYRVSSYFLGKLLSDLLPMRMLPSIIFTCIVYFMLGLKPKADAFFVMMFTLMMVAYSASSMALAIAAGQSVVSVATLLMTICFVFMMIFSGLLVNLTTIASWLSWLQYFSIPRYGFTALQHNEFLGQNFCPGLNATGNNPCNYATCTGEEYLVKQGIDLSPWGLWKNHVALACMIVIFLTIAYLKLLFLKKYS
#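 Read-out basis: Efflux inhibition in percent versus controls | Test system: ABCG2 IgMXP3 and barcoded ABCB1 CCRF-Adr cell mix | Quantity: 3 million cells/mL in well | Schedule: 10 min at 25 °C | Control set: Nicardipine as high control, DMSO as low control | Reagent: JC-1 as fluorescent efflux pump substrate | Signal: Flow cytometry of retained JC-1 fluorescence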
# Cl transport mod = KCC2 cotransporter modulators, thallium flux, primary screen, cell-based, HEK293 KCC2, FluoZin-2 fluorescence, MLSMR | Solute carrier family 12 member 5 (Homo sapiens), Q9H2X9 | KCC2 cells, thallium flux FluoZin-2 fluorescence | B-score of Tl+ flux slope (higher = more flux/activation; lower = inhibition) at 10 µM | hit rate 2.2% among 190,000 | AID 1456, 2008;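 active means thallium flux slope and its plate-corrected score both differing from the plate sample mean at a set confidence after two filtering rounds, in either direction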;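 further: slope of fluorescence scaled to starting intensity during 10 to 20 s after thallium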
# ROMK mod = ROMK potassium channel modulators, primary screen, cell-based, thallium flux, MLSMR library | ATP-sensitive inward rectifier potassium channel 1 (Homo sapiens), P48048 | Tet-inducible ROMK, thallium flux fluorescence; actives lie on both sides | B-score at 10 µM | hit rate 2% among 130,000;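 active means signal ratio slope over the read window, or its plate-corrected B-score, at least 3 SD from the plate mean, either direction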;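 further: B-score of the F/F0 ratio slope over 7 to 12 s after thallium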
# ABCB1 inh = ABCB1 efflux pump inhibitors, primary screen, cell-based, multiplex, flow cytometry, ABCG2 counter-screen | ATP-dependent translocase ABCB1 (Homo sapiens), P08183 | CCRF-Adr cells, JC-1 efflux | inhibition, % at 6.6 µM | hit rate 0.067% among 190,000 | AID 1326, 2008; in the data active means inhibition above about 40%;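 further: higher value means more JC-1 retained so stronger ABCB1 efflux block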
# KCC2 sec1 = KCC2 modulators in sodium-free buffer, confirmation, cell-based, HEK293 KCC2, thallium flux, secondary assay; shares compounds with Cl transport mod; FluoZin2 fluorescence; active compounds read high; normalised thallium flux (F/F0 slope) at 10 µM; hit rate 15% among 3,700; AID 1713, 2009;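 active means thallium flux slope above the same plate's solvent-only control mean plus 3 SD; inconclusive means the two replicate wells disagree; inactive means no significant difference from solvent-only control wells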
# KCC2 bumet counter = thallium flux persisting under bumetanide in KCC2 cells, confirmation, counter-screen for KCC2 modulator project, cell-based, HEK293 KCC2, FluoZin2, secondary assay 3; shares compounds with Cl transport mod; AID 1714, 2009; hit rate 49% among 3,700; normalized thallium flux at 10 µM; HEK293-KCC2 + bumetanide/ouabain; active compounds read high;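 active means thallium entry rate above the same plate's blocked-transporter control wells by more than 3 SD; inconclusive means the two repeat wells disagree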;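 further: raw slope of fluorescence over initial fluorescence between 10 and 20 s after thallium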
# KCC2 secondary2 = KCC2 modulators without ouabain present, confirmation, cell-based, HEK293 KCC2, thallium flux, FluoZin2, secondary assay 2; shares compounds with Cl transport mod; thallium flux FluoZin2 fluorescence; actives lie on both sides; F/F0 rise rate, 10–20 s post-thallium; normalized thallium flux at 10 µM; hit rate 23% among 3,700;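 active means thallium flux slope more than 3 SD above or below the plate's solvent-only control mean, mostly below; inconclusive means the two repeat wells disagreed; inactive means no significant shift from solvent-only controls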
# HEK counter1 = thallium flux modulation in parental HEK cells, confirmation, counter-screen for KCC2 modulator project, cell-based, counterscreen 1; shares compounds with Cl transport mod; HEK293 parental cells, thallium flux FluoZin2, ouabain; baseline-ratio fluorescence slope, 10–20 s after thallium; thallium flux rate (normalised fluorescence) at 10 µM; hit rate 46% among 3,700; AID 1716, 2009;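 active means thallium flux rate significantly above the same plate's solvent-only control wells, beyond their mean plus 3 SD; inconclusive means the two replicate wells gave conflicting results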
# KCC2 retest ouab = KCC2 inhibitors and activators, ouabain retest, confirmation, HEK-KCC2 cells; HEK293-KCC2, thallium flux FluoZin2 fluorescence; bidirectional: low = inhibitor, high = activator; hit rate 48% among 3,700; raw Tl+ flux slope (below DMSO = inhibition, above = activation) at 10 µM; shares compounds with Cl transport mod; AID 1717, 2009;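 active means thallium flux slope beyond 3 SD from same-plate DMSO control mean in most replicates, usually higher, sometimes lower; inconclusive means repeat tests gave conflicting results; inactive means no significant difference from controls in most replicates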;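 further: slope of initial-normalized fluorescence between seconds 10 and 20 after thallium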
# HEK293 Tl flux2 = native HEK Tl+ uptake effects, second counter-screen – HEK cells, counterscreen 2, counter-screen for KCC2 modulator project, confirmation. thallium flux slope at 10 µM. shares compounds with Cl transport mod. AID 1718, 2009. hit rate 33% among 3,700. HEK293 parental, thallium flux FluoZin-2 fluorescence slope;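 active means thallium flux slope above the same plate's solvent-control mean plus 3 SD in both duplicate wells; inconclusive means duplicate wells that disagreed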;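 further: run without ouabain in cells lacking the KCC2 cotransporter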
# Hits are given with their value; – = inactive; ? = inconclusive; · = not tested or not shown. In the library only some 3.3% were active in any assay of this set; here they are far more common.
SMILES,PMI activator,PMI act hi M6P,ABCG2 block,Cl transport mod,ROMK mod,ABCB1 inh,KCC2 sec1,KCC2 bumet counter,KCC2 secondary2,HEK counter1,KCC2 retest ouab,HEK293 Tl flux2
Clc1ccc(CNCc2cccs2)c(Cl)c1,–,–,–,–,–,–,·,·,·,·,·,·
COCCNC(=S)N/N=C(\C)c1ccc(OC)cc1,–,–,–,–,–,–,·,·,·,·,·,·
Cc1cc(C)c(NC(=O)CO/N=C2\CCCc3nonc32)c(C)c1,–,–,–,–,–,–,·,·,·,·,·,·
CN(C)S(=O)(=O)c1ccc(C(=O)Nc2ccccc2C(=O)O)cc1,–,–,–,-4.13,–,–,–,–,–,–,–,?
O=C(Nc1ccccc1C(=O)N/N=C/c1ccco1)c1ccc(Cl)cc1,–,–,–,11,·,–,–,0.037,–,0.014,0.029,0.015
CC1CC(C)CN(C(=O)C(NS(=O)(=O)c2ccc(Br)s2)c2ccccc2)C1 (centres undefined),–,–,–,–,–,–,·,·,·,·,·,·
Cc1cc(O)c(C(C)C)cc1N=Nc1ccccc1C(=O)O,·,·,·,–,·,·,·,·,·,·,·,·
O=C(N/N=C/c1ccc(OCc2ccccc2)cc1)c1cc[n+](Cc2ccccc2)cc1,–,–,–,-3.45,–,–,–,?,0.0241,–,?,–
Cn1c(=O)c2ncn(CC(=O)Nc3cccc(-c4nc5ccccc5s4)c3)c2n(C)c1=O,–,–,–,·,·,–,·,·,·,·,·,·
COCc1cc(N2CCCC2)nc(-c2ccccc2)n1,–,–,–,-3.51,–,–,–,–,–,–,–,–
COc1ccc(OC)c(-n2nnnc2SCC(=O)NCCc2ccccc2)c1,–,–,–,·,–,–,–,–,?,–,–,–
O=C(CN1C(=O)S/C(=C\C=C\c2ccccc2)C1=O)Nc1cccc(O)c1,–,–,–,–,·,–,·,·,·,·,·,·
COC(=O)c1ccc2c(=O)n(-c3ccccc3)c(=S)[nH]c2c1,–,–,–,10.6,–,–,–,0.0222,–,0.0205,0.0255,0.0226
CC1=NN(c2nc3ccccc3[nH]2)C(=O)C1Cc1ccccc1 (centres undefined),·,·,·,8.58,·,·,–,0.0163,–,0.0161,0.0273,0.0193
